According to ChEMBL document CHEMBL1127802, “Selective inhibitors of monoamine oxidase. 2. Arylamide SAR” (J Med Chem, 1994):
Values belong to the compound of their own block, whether it stands above or below them.

Assays:
[1] = target: T1, MAO A (monoamine oxidase A) (Rattus norvegicus, UniProt P21396); assay: Inhibitory activity against monoamine oxidase A (MAO A) from rat brain using a radiometric procedure with [3H]5-HT at 10 uM; details: rat brain monoamine oxidase A preparation, probe [3H]5-HT
T1 sequence (P21396 whole entry): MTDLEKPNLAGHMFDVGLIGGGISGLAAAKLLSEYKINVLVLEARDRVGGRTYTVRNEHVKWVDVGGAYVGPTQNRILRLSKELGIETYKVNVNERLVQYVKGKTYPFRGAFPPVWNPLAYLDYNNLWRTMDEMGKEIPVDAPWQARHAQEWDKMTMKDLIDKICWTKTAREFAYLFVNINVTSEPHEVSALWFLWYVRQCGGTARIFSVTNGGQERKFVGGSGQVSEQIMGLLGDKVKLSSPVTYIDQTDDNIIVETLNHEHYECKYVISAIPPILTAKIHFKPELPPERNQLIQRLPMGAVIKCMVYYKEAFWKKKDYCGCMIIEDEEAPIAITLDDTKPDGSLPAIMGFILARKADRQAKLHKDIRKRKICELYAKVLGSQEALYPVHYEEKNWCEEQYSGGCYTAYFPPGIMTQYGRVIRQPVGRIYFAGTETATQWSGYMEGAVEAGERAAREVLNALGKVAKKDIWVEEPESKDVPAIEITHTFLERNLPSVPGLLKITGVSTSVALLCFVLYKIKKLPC
Method in brief: (§1)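 Rat brain mitochondrial MAO extract was preincubated with or without inhibitor for 15 min at 37 °C in 50 mM potassium phosphate, pH 7.4. […] Blanks contained 2 mM pargyline. Reactions were stopped with HCl, products extracted into ethyl acetate/toluene and counted by scintillation. Triplicates were averaged as % inhibition, and IC50 was taken from % inhibition vs log concentration.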

[2] = target: T2, MAO B (monoamine oxidase B) (Rattus norvegicus, UniProt P19643); assay: (§2) Inhibitory activity against monoamine oxidase B (MAO B) from rat brain using a radiometric procedure with [14C]phenylethylamine at 1 uM; details: rat brain monoamine oxidase B preparation, probe [14C]phenylethylamine
T2 sequence (P19643 whole entry): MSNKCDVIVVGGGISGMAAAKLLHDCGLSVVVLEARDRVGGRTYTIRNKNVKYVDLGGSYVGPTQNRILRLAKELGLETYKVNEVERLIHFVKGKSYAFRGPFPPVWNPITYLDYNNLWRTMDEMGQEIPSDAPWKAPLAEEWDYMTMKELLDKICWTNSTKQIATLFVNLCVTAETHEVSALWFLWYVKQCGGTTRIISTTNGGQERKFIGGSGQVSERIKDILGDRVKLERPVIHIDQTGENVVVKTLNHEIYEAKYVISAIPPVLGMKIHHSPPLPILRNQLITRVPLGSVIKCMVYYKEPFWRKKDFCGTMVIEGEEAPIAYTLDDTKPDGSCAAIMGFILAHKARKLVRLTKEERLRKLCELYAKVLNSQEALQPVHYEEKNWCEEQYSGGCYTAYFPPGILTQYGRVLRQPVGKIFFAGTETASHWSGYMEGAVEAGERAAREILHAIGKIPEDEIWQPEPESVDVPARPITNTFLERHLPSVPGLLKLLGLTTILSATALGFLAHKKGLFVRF
Method in brief: (§3)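 Rat brain mitochondrial MAO extract was preincubated ± inhibitor for 15 min at 37 °C in 50 mM potassium phosphate, pH 7.4. […] Pargyline (2 mM) defined blanks. Acid stop, ethyl acetate/toluene extraction and scintillation counting followed. Triplicate means gave % inhibition, and IC50 was extrapolated from % inhibition vs log concentration plots.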

[3] = target: T1, MAO A (monoamine oxidase A); assay: (§4) Inhibitory activity against monoamine oxidase A (MAO A) from rat brain using a radiometric procedure with [3H]5-HT at 1 uM; details: rat brain monoamine oxidase A preparation, probe [3H]5-HT; method in brief: as §1
[4] = target: T1, MAO A (monoamine oxidase A); assay: Inhibitory activity against monoamine oxidase A (MAO A) from rat brain using a radiometric procedure with [3H]- serotonin at 1 uM; details: rat brain monoamine oxidase A preparation, probe [3H]-serotonin; method in brief: as §1
[5] = target: T2, MAO B (monoamine oxidase B); assay: Inhibitory activity against monoamine oxidase B (MAO B) from rat brain using a radiometric procedure with [14C]- phenethylamine at 1 uM; details: rat brain monoamine oxidase B preparation, probe [14C]-phenethylamine; method in brief: as §3
[6] = target: T3, Amine oxidase [flavin-containing] B (Rattus norvegicus, UniProt P19643); assay: as §2; method in brief: as §3
T3 sequence (P19643 whole entry): T2 sequence (P19643 whole entry)

[7] = target: T4, Amine oxidase [flavin-containing] A (Rattus norvegicus, UniProt P21396); assay: as §4; method in brief: as §1
T4 sequence (P21396 whole entry): T1 sequence (P21396 whole entry)

[8] = target: T4, Amine oxidase [flavin-containing] A; assay: Inhibitory activity against monoamine oxidase A (MAO A) from rat brain using a radiometric procedure with [3H]5-HT; method in brief: as §1
[9] = target: T3, Amine oxidase [flavin-containing] B; assay: Inhibitory activity against monoamine oxidase B (MAO B) from rat brain using a radiometric procedure with [14C]- phenethylamine.; method in brief: as §3
[10] = target: T4, Amine oxidase [flavin-containing] A; assay: Inhibitory activity against monoamine oxidase A (MAO A) from rat brain using a radiometric procedure with [3H]- serotonin.; method in brief: as §1
[11] = target: T2, MAO B (monoamine oxidase B); assay: Inhibitory activity against monoamine oxidase B (MAO B) from rat brain using a radiometric procedure with [14C]phenylethylamine at 0.3 uM; details: rat brain monoamine oxidase B preparation, probe [14C]phenylethylamine; method in brief: as §3
[12] = target: T2, MAO B (monoamine oxidase B); assay: Inhibitory activity against monoamine oxidase B (MAO B) from rat brain using a radiometric procedure with [14C]- phenethylamine at 10 uM; details: rat brain monoamine oxidase B preparation, probe [14C]-phenethylamine; method in brief: as §3
[13] = target: T2, MAO B (monoamine oxidase B); assay: Inhibitory activity against monoamine oxidase B (MAO B) from rat brain using a radiometric procedure with [14C]phenylethylamine at 10 uM; details: rat brain monoamine oxidase B preparation, probe [14C]phenylethylamine; method in brief: as §3
[14] = target: T3, Amine oxidase [flavin-containing] B; assay: Inhibitory activity against monoamine oxidase B (MAO B) from rat brain using a radiometric procedure with [14C]- phenethylamine at<10 uM; method in brief: as §3
[15] = target: T1, MAO A (monoamine oxidase A); assay: Inhibitory activity against monoamine oxidase A (MAO A) from rat brain using a radiometric procedure with [3H]- serotonin at 10 uM; details: rat brain monoamine oxidase A preparation, probe [3H]-serotonin; method in brief: as §1

inhibition [1]: 0%
SMILES: Nc1ccc2[nH]c(=O)c3ccccc3c2c1

inhibition at 1 µM [2]: 11%
inhibition [3]: 0%
SMILES: CC(=O)Nc1ccc2[nH]c(=O)c3ccccc3c2c1

inhibition at 1 µM [4]: 0%
inhibition at 1 µM [5]: 0%
SMILES: CC(=O)Nc1ccc2[nH]ccc2c1

inhibition at 1 µM [2]: 18%
inhibition [3]: 60%
SMILES: CC(=O)Nc1ccc2c(c1)S(=O)(=O)c1ccccc1N2C

inhibition [3]: 36%
SMILES: CCCC(=O)Nc1ccc2c(c1)[nH]c1ccccc12

inhibition [1]: 80%
SMILES: CC(=O)Nc1ccc2c3ccccc3n(CCCN3CCN(C)CC3)c2c1

inhibition [6]: 42%
inhibition [7]: < 1%
SMILES: CC(=O)Nc1ccc2[nH]c(C)c(C)c2c1

inhibition at 1 µM [2]: 0%
inhibition [3]: 50%
SMILES: CC(=O)NCCc1ccc2c(c1)c1ccccc1n2C

inhibition at 1 µM [2]: 49%
inhibition [3]: 17%
SMILES: CC(=O)Nc1ccc2c(c1)S(=O)(=O)c1ccccc1C2

IC50 [8]: 300 nM
SMILES: CC(=O)Nc1ccc2c(c1)C(O)c1ccccc1-2 (stereo unspecified)

inhibition at 1 µM [2]: 0%
inhibition [3]: 55%
SMILES: CC(=O)Nc1ccc2c(c1)c(O)nc1ccccc12

IC50 [9]: 3500 nM
IC50 [10]: 160 nM
SMILES: CC(=O)Nc1ccc2c(c1)C(=O)c1ccccc1C2=O

inhibition at 1 µM [2]: 21%
inhibition [3]: 72%
SMILES: CC(=O)Nc1ccc2c(O)c3ccccc3nc2c1

IC50 [10]: 40 nM
inhibition at 1 µM [5]: 8%
SMILES: CC(=O)Nc1ccc2c(c1)oc(=O)c1ccccc12

IC50 [8]: 1200 nM
SMILES: CCC(=O)Nc1ccc2c(c1)-c1ccccc1S2(=O)=O

inhibition at 1 µM [2]: -27%
inhibition [3]: 37%
SMILES: CC(=O)Nc1ccc2c(c1)N(C(C)=O)CC2

IC50 [8]: 10 nM
inhibition at 0.3 µM [11]: 15%
SMILES: CCc1ccc2c(c1)C(=O)c1ccc(NC(C)=O)cc1S2(=O)=O

inhibition at 1 µM [2]: 0%
inhibition [3]: 35%
SMILES: CC(=O)Nc1ccc2c3c([nH]c2c1)CCCC3

inhibition at 1 µM [2]: 3%
IC50 [8]: 40 nM
SMILES: CC(=O)Nc1ccc2c(c1)C(=O)c1ccccc1-2

IC50 [8]: 1100 nM
SMILES: O=CNc1ccc2c(c1)[nH]c1ccccc12

IC50 [8]: 1000 nM
SMILES: Nc1ccc2c(c1)-c1ccccc1S2(=O)=O

inhibition at 10 µM [12]: 37%
SMILES: CC(=O)Nc1ccc2[nH]c3ccccc3c2c1

inhibition at 10 uM [13]: -7%
IC50 [8]: 20 nM
SMILES: CCCc1ccc2c(c1)S(=O)(=O)c1cc(NC(C)=O)ccc1C2=O

inhibition at 1 µM [4]: 10%
inhibition at 1 µM [5]: 12%
SMILES: CC(=O)Nc1cc2c(ccc3ccccc32)oc1=O

inhibition [3]: 0%
SMILES: CC(=O)N(C)c1ccc2c(c1)-c1ccccc1S2(=O)=O

inhibition [14]: 53%
inhibition at 1 µM [4]: 5%
SMILES: CC(=O)Nc1cc2ccccc2oc1=O

inhibition at 10 µM [12]: 4%
inhibition at 10 µM [15]: 4%
SMILES: CC(=O)Nc1ccc(Nc2ccccc2)c(NC(C)=O)c1

IC50 [8]: 300 nM
SMILES: CC(=O)Nc1ccc2c(c1)oc1ccccc12
